Data: ChEMBL document CHEMBL3525971 (Drug Metab Dispos, 2011)

Legend:
[1] = Ratio of AUC in bile to plasma withdrawn from hepatic vein in castrated pig at 0.2 mg/kg, iv by UPLC-tandem mass spectrometry; format: ADME, organism-based, Sus scrofa; set-up: dose 0.2 mg/kg, route intravenous; conditions: male, read-out: Ratio AUC
How it was run: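 Bile collected 0-6 h and weighed; portal and hepatic vein plasma sampled. Analytes quantified by UPLC-MS/MS (finasteride-d9 internal standard, SRM). Bile AUC divided by plasma AUC for each vein.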

[2] = tested on: Sus scrofa; assay: Hepatic clearance in castrated pig at 0.8 mg/kg, administered as intrajejunal dose by UPLC-tandem mass spectrometry; format: ADME, organism-based, Liver; set-up: dose 0.8 mg/kg; conditions: in vivo, other
How it was run: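 Portal and hepatic vein plasma measured 0-6 h by UPLC-MS/MS. Extraction ratio derived from portal versus hepatic concentrations or AUCs; CLH then obtained as EH × liver blood flow 52 ml/min/kg × measured blood/plasma ratio.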

[3] = Ratio of AUC in bile to plasma withdrawn from hepatic vein in castrated pig at 0.8 mg/kg administered as intrajejunal dose by UPLC-tandem mass spectrometry; format: ADME, organism-based, Sus scrofa; set-up: dose 0.8 mg/kg; conditions: male, read-out: Ratio AUC
How it was run: (§1)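 Bile collected 0-6 h and weighed; portal and hepatic vein plasma sampled. UPLC-MS/MS quantification against finasteride-d9 in SRM mode. Bile/plasma AUC ratio calculated per vein.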

[4] = Cmax in castrated pig plasma withdrawn from femoral vein at 0.8 mg/kg administered as intrajejunal dose 20 mins after ketoconazole administration by UPLC-tandem mass spectrometry; format: ADME, organism-based, Sus scrofa; set-up: dose 0.8 mg/kg; conditions: male
How it was run: (§2)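 Where ketoconazole was co-dosed, it was given at 10 mg/kg at the same jejunal site 20 min before. Plasma protein-precipitated with acetonitrile and analysed by UPLC-MS/MS (finasteride-d9). AUC0-6h, Cmax and t1/2 (ln2/λz) were derived by non- or compartmental analysis.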

[5] = Cmax in castrated pig bile at 0.8 mg/kg administered as intrajejunal dose 20 mins after ketoconazole administration by UPLC-tandem mass spectrometry; format: ADME, organism-based, Sus scrofa; set-up: dose 0.8 mg/kg; conditions: male
[6] = Drug excretion in castrated pig urine assessed as unchanged drug level at 0.8 mg/kg administered as intrajejunal dose 20 mins after ketoconazole administration measured during 6 hrs sampling by UPLC-tandem mass spectrometry; format: ADME, organism-based, Sus scrofa; set-up: dose 0.8 mg/kg; conditions: in vivo, other
[7] = tested on: Sus scrofa; assay: Absorption rate constant in castrated pig plasma withdrawn from portal vein at 0.8 mg/kg administered as intrajejunal dose by UPLC-tandem mass spectrometry; format: ADME, organism-based; set-up: dose 0.8 mg/kg; conditions: in vivo, other
[8] = Cmax in castrated pig plasma withdrawn from hepatic vein at 0.8 mg/kg administered as intrajejunal dose 20 mins after ketoconazole administration by UPLC-tandem mass spectrometry; format: ADME, organism-based, Sus scrofa; set-up: dose 0.8 mg/kg; conditions: male; how it was run: as §2
[9] = Tmax in castrated pig plasma withdrawn from hepatic vein at 0.8 mg/kg administered as intrajejunal dose 20 mins after ketoconazole administration by UPLC-tandem mass spectrometry; format: ADME, organism-based, Sus scrofa; set-up: dose 0.8 mg/kg; conditions: male
How it was run: (§3)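 Portal, hepatic and femoral vein plasma sampled over 6 h and assayed by UPLC-MS/MS. Tmax read directly from the profiles. Terminal t1/2 calculated as ln2/λz by non- or compartmental analysis; values below LLOQ after Cmax excluded.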

[10] = Ratio of AUC in bile to plasma withdrawn from portal vein in castrated pig at 0.8 mg/kg administered as intrajejunal dose 20 mins after ketoconazole administration by UPLC-tandem mass spectrometry; format: ADME, organism-based, Sus scrofa; set-up: dose 0.8 mg/kg; conditions: male, read-out: Ratio AUC; how it was run: as §1
[11] = Drug excretion in castrated pig urine assessed as omega-hydroxy finasteride metabolite formation by UPLC-tandem mass spectrometry; format: ADME, tissue-based, Sus scrofa
[12] = tested on: Sus scrofa; assay: Absorption rate constant in castrated pig plasma withdrawn from portal vein at 0.8 mg/kg administered as intrajejunal dose 20 mins after ketoconazole administration by UPLC-tandem mass spectrometry; format: ADME, organism-based; set-up: dose 0.8 mg/kg; conditions: in vivo, other
[13] = Tmax in castrated pig plasma withdrawn from portal vein at 0.8 mg/kg administered as intrajejunal dose by UPLC-tandem mass spectrometry; format: ADME, organism-based, Sus scrofa; set-up: dose 0.8 mg/kg; conditions: male; how it was run: as §3
[14] = Apparent half-life of the terminal disposition phase in castrated pig plasma withdrawn from femoral vein at 0.2 mg/kg, iv by UPLC-tandem mass spectrometry; format: ADME, organism-based, Sus scrofa; set-up: dose 0.2 mg/kg, route intravenous; conditions: male, read-out: t1/2 lambda z (converted); how it was run: as §2
[15] = Renal clearance in castrated pig at 0.2 mg/kg, iv by UPLC-tandem mass spectrometry; format: ADME, organism-based, Sus scrofa, Kidney; set-up: dose 0.2 mg/kg, route intravenous; conditions: male, in vivo
How it was run: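 Urine collected 0-360 min into a closed bag, weighed and frozen at -20°C. […] Doses: iv 0.2 mg/kg bolus via central vein catheter (n=3), or ij 0.8 mg/kg alone or 20 min after ij ketoconazole 10 mg/kg (n=5). Renal clearance derived from the amount excreted in urine over 0-6 h.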

[16] = AUC (0 to 6 hrs) in castrated pig plasma withdrawn from portal vein at 0.2 mg/kg, iv by UPLC-tandem mass spectrometry; format: ADME, organism-based, Sus scrofa; set-up: time < 6 hr, dose 0.2 mg/kg, route intravenous; conditions: male; how it was run: as §2
[17] = AUC (0 to 6 hrs) in castrated pig plasma withdrawn from hepatic vein at 0.8 mg/kg administered as intrajejunal dose 20 mins after ketoconazole administration by UPLC-tandem mass spectrometry; format: ADME, organism-based, Sus scrofa; set-up: time < 6 hr, dose 0.8 mg/kg; conditions: male; how it was run: as §2
[18] = Cmax in castrated pig plasma withdrawn from femoral vein at 0.8 mg/kg administered as intrajejunal dose by UPLC-tandem mass spectrometry; format: ADME, organism-based, Sus scrofa; set-up: dose 0.8 mg/kg; conditions: male; how it was run: as §2
[19] = Total plasma clearance in human; format: ADME, organism-based
[20] = Biliary excretion in castrated pig assessed as unchanged drug level at 0.8 mg/kg administered as intrajejunal dose 20 mins after ketoconazole administration measured during 6 hrs sampling by UPLC-tandem mass spectrometry; format: ADME, organism-based, Sus scrofa, Bile; set-up: dose 0.8 mg/kg; conditions: in vivo, other
[21] = Drug excretion in castrated pig urine assessed as fraction of the dose excreted at 0.2 mg/kg, iv measured during 6 hrs sampling by UPLC-tandem mass spectrometry; format: ADME, organism-based, Sus scrofa; set-up: dose 0.2 mg/kg, route intravenous; conditions: male, read-out: Drug excretion
[22] = Drug excretion in castrated pig urine assessed as unchanged drug level at 0.2 mg/kg, iv measured during 6 hrs sampling by UPLC-tandem mass spectrometry; format: ADME, organism-based, Sus scrofa; set-up: dose 0.2 mg/kg, route intravenous; conditions: in vivo
[23] = Volume of distribution at steady state in castrated pig at 0.2 mg/kg, iv by UPLC-tandem mass spectrometry; format: ADME, organism-based, Sus scrofa; set-up: dose 0.2 mg/kg, route intravenous; conditions: male, in vivo, read-out: Vdss
How it was run: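 Femoral plasma assayed over 0-6 h by UPLC-MS/MS. CL calculated as dose/AUCVF,0-6h; Vss calculated as MRT × CL, with MRT = AUMC0-6h/AUC0-6h.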

[24] = Terminal half life in castrated pig plasma withdrawn from femoral vein at 0.8 mg/kg administered as intrajejunal dose by UPLC-tandem mass spectrometry; format: ADME, organism-based, Sus scrofa; set-up: dose 0.8 mg/kg; conditions: male, read-out: beta t1/2 (converted); how it was run: as §3
[25] = tested on: Sus scrofa; assay: Absorption rate constant in castrated pig plasma withdrawn from femoral vein at 0.8 mg/kg administered as intrajejunal dose 20 mins after ketoconazole administration by UPLC-tandem mass spectrometry; format: ADME, organism-based; set-up: dose 0.8 mg/kg; conditions: in vivo, other
[26] = Apparent biliary clearance in castrated pig at 0.2 mg/kg, iv by UPLC-tandem mass spectrometry; format: ADME, organism-based, Sus scrofa, Bile; set-up: dose 0.2 mg/kg, route intravenous; conditions: in vivo
[27] = tested on: Plasma; assay: Drug metabolism in castrated pig plasma withdrawn from hepatic vein assessed as omega-hydroxy finasteride metabolite formation by UPLC-tandem mass spectrometry; format: ADME, cell-free, Sus scrofa
How it was run: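 Plasma sampled 0-6 h from portal, hepatic and femoral veins. Analysed by acetonitrile precipitation with finasteride-d9 internal standard, then UPLC-MS/MS in SRM mode, m/z 389.41 → 271.94 for the ω-hydroxy metabolite.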

[28] = Apparent biliary clearance in castrated pig at 0.8 mg/kg administered as intrajejunal dose by UPLC-tandem mass spectrometry; format: ADME, organism-based, Sus scrofa, Bile; set-up: dose 0.8 mg/kg; conditions: in vivo, other
[29] = Ratio of AUC in bile to plasma withdrawn from portal vein in castrated pig at 0.8 mg/kg administered as intrajejunal dose by UPLC-tandem mass spectrometry; format: ADME, organism-based, Sus scrofa; set-up: dose 0.8 mg/kg; conditions: male, read-out: Ratio AUC; how it was run: as §1
[30] = Terminal half life in castrated pig plasma withdrawn from portal vein at 0.8 mg/kg administered as intrajejunal dose 20 mins after ketoconazole administration by UPLC-tandem mass spectrometry; format: ADME, organism-based, Sus scrofa; set-up: dose 0.8 mg/kg; conditions: male, read-out: beta t1/2 (converted); how it was run: as §3
[31] = Terminal half life in castrated pig plasma withdrawn from hepatic vein at 0.8 mg/kg administered as intrajejunal dose by UPLC-tandem mass spectrometry; format: ADME, organism-based, Sus scrofa; set-up: dose 0.8 mg/kg; conditions: male, read-out: beta t1/2 (converted); how it was run: as §3

Kp [1]: 7
CLH [2]: 36000 mL/day/kg
Kp [3]: 14
Cmax [4]: 1200 nM
Cmax [5]: 2000 nM
ka [7]: 19 h⁻¹
Cmax [8]: 1400 nM
Tmax [9]: 1 h
Kp at 20 min [10]: 0.7
Drug excretion [11]: metabolite_not_detected
ka [12]: 29 h⁻¹
Tmax [13]: 0.3 h
half-life [14]: 3.4 h
CL renal [15]: 14.4 mL/day/kg
AUC(0-t) at 6 h [16]: 1.2 µM·h
AUC(0-t) at 6 h [17]: 4.1 µM·h
Cmax [18]: 600 nM
clearance [19]: 3360 mL/day/kg
dose excreted at 6 h [21]: 0.12%
Vd [23]: 0.99 L/kg
half-life [24]: 1.6 h
ka [25]: 3 h⁻¹
CL(app) [26]: 20.2 mL/day/kg
Drug metabolism [27]: metabolite_not_detected
CL(app) [28]: 13 mL/day/kg
Kp [29]: 0.9
half-life [30]: 3.9 h
half-life [31]: 1.7 h
Compound: CC(C)(C)NC(=O)[C@H]1CC[C@H]2[C@@H]3CC[C@H]4NC(=O)C=C[C@]4(C)[C@H]3CC[C@]12C [FINASTERIDE]
Ae [6]: 0.04 µmol
Ae [20]: 0.09 µmol
Ae [22]: 0.02 µmol
